proKLK7 act: activators of human kallikrein-7 zymogen | purified proKLK7, EDANS-DABCYL substrate fluorescence; 100% is mature enzyme control, 0% vehicle | hit rate 0.9% among 370,000 | activation, % at 7 µM | AID 652039;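 active = activation above the mean of all tested compounds plus 3 SD, computed per campaign excluding outliers beyond control limits, cut at about 13% in these data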
Target sequence (P49862 whole entry, looked up): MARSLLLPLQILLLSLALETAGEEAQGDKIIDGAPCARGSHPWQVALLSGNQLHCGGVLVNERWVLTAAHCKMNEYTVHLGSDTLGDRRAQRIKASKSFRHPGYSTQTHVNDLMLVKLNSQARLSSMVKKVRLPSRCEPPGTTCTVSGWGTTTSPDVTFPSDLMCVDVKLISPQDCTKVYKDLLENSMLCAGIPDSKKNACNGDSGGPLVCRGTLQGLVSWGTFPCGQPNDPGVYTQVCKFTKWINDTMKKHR
DDE Tn7 FP inh: DD(E)-Tn7 binding inhibition, primary FP screen | FP displacement of FITC-Tn7 peptide from fibrin DD(E); 0% = median of compound wells per plate | inhibition, % at 8.3 µM | hit rate 0.13% among 370,000;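 active = inhibition above the mean of compounds falling within the control limits plus 3 SD of them, cut at about 14% in these data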
Target sequence (P02675 whole entry, looked up): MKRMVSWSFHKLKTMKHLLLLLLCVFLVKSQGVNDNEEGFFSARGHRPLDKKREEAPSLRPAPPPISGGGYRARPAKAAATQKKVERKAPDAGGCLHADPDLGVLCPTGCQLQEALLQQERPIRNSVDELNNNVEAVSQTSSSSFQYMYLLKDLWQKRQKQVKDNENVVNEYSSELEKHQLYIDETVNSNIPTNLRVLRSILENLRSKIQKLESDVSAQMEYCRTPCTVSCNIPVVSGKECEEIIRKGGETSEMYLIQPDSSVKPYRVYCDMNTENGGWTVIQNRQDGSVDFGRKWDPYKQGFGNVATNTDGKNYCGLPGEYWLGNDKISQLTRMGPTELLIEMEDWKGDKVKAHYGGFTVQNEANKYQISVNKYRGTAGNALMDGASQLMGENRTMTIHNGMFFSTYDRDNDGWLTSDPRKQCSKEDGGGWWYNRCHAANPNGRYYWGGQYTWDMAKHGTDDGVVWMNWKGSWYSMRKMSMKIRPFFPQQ
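System: human fibrin DD(E); quantity: Fibrin-DD(E) at 2 µM final; also added: fluorescent Tn7 probe at 0.1 µM; compound dosing: single nominal test concentration of 8.3 µM per compound; schedule: 10 min preincubation, 3 h with tracer, room temperature; detection: fluorescence polarization of the labelled Tn7 tracer; repeats: one replicate per compound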
DDE Tn6 FP inh: disrupts Tn6 cyclic peptide binding to fibrin D-Dimer-E complex. P02675. Fibrin DD(E) TRITC-Tn6 fluorescence polarization displacement. inhibition, % at 8.3 µM. hit rate 0.21% among 370,000. AID 720509;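 active = inhibition above a per-campaign cutoff: mean of compounds within control limits plus 3 SD, cut at about 15% in these data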
SKN-1 inh: blocks SKN-1 activity in C. elegans. C. elegans VP596 Pgst-4::GFP/RFP ratio, acrylamide-induced, 24 h. inhibition, % at 21.8 µM. hit rate 0.49% among 360,000. AID 624304;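 active = interference check ratio from 0.5 to 1.5 plus GFP to RFP signal ratio inhibition reaching or exceeding a fixed threshold, cut at about 30% in these data, passing the limit was not always enough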
MT1-MMP act inh: inhibitors of human MT1-MMP activation; AID 651647; hit rate 0.061% among 360,000; GFP/RFP ratio change, % at 20 µM; HT1080 RFP-PRO-GFP cells, GFP/RFP ratio fluorescence, overnight; percent of plate control window, DMSO zero; P50281;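 active = GFP/RFP ratio change of at least 30% with cell ATP level not reduced by more than half and red fluorescence within 50% of control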
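Read-out: GFP/RFP fluorescence ratio; Test system: RFP-PRO-GFP reporter HT1080 cells; Compound dosing: single-point 20 µM compound, 1% DMSO; Times: overnight compound exposure at 37 °C.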
Neddyl block: cullin neddylation inhibition. P61081+Q13564. TR-FRET cullin neddylation, biochemical. calls only at 25 µM. hit rate 0.58% among 360,000; in the data active = inhibition above about 36%
Tn6 DDE ctr: DD(E)-Tn6 binding inhibition, counter-screen. Fibrin DD(E), TRITC-Tn6 fluorescence polarization displacement; 0% = median of compound wells, not DMSO. shares compounds with DDE Tn6 FP inh. AID 720621. inhibition, % at 8.3 µM. hit rate 2% among 680;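 active = inhibition above the mean of test compounds lying between the control limits plus 3 SD of those, cut at about 14% in these data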
DDE Tn6 confirm: confirmation of inhibitors of Tn6 binding to human fibrin DD(E); AID 720631; shares compounds with DDE Tn6 FP inh; hit rate 10% among 680; inhibition, % at 8.3 µM; FP displacement of TRITC-Tn6 peptide from DD(E); 0% = per-plate median of test wells;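 active = inhibition above the mean of compounds lying within the control limits plus 3 SD, cut at about 16% in these data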
Numbers stand for hits. Rows were chosen to be rich in hits. Some 2.2% of all compounds tested hit in one or more screens of this group.

How did COc1ccc(NC(=O)c2cc3cc(OC)ccc3oc2=O)cc1 do in these assays?
proKLK7 act: inactive; DDE Tn7 FP inh: inactive; DDE Tn6 FP inh: inactive; SKN-1 inh: inactive; MT1-MMP act inh: inactive; Neddyl block: inactive

Results for O=C(CSc1nc2cc3ccccc3cc2[nH]1)Nc1ccc(F)cc1 ?
proKLK7 act: inactive; DDE Tn7 FP inh: inactive; DDE Tn6 FP inh: inactive; SKN-1 inh: inactive; MT1-MMP act inh: inactive; Neddyl block: inactive

Results for O=C(Cc1cccs1)Nc1cccc(-c2nc3cc4ccccc4cc3[nH]2)c1 ?
proKLK7 act: inactive; DDE Tn7 FP inh: inactive; DDE Tn6 FP inh: 144; SKN-1 inh: inactive; MT1-MMP act inh: inactive; Tn6 DDE ctr: inactive; DDE Tn6 confirm: 34

Results for CC1(C)CC(=O)C2=C(C1)N1C(=C(C#N)C2c2ccccc2Cl)N=C(N)c2ccccc21 (stereo not drawn) ?
proKLK7 act: inactive; DDE Tn7 FP inh: inactive; DDE Tn6 FP inh: 17; SKN-1 inh: inactive; MT1-MMP act inh: inactive; Neddyl block: inactive; Tn6 DDE ctr: inactive; DDE Tn6 confirm: inactive

What do the screens show for `O=C(NCC(=O)N1CCN(S(=O)(=O)c2cccc(F)c2)CC1)c1ccc(Br)o1`?
proKLK7 act: inactive; DDE Tn7 FP inh: inactive; DDE Tn6 FP inh: 16; SKN-1 inh: inactive; MT1-MMP act inh: inactive; Neddyl block: inactive; Tn6 DDE ctr: inactive; DDE Tn6 confirm: inactive

Results for O=C(O)c1ccccc1-c1c2cc(I)c(=O)c(I)c-2oc2c(I)c(O)c(I)cc12 ?
proKLK7 act: inactive; DDE Tn7 FP inh: inactive; DDE Tn6 FP inh: active; SKN-1 inh: inactive; MT1-MMP act inh: inactive; Neddyl block: inactive; Tn6 DDE ctr: inactive; DDE Tn6 confirm: 93

How did CC(=O)N1CCSc2ccc(S(=O)(=O)NCCc3cccc(C)c3)cc21 do in these assays?
proKLK7 act: inactive; DDE Tn7 FP inh: inactive; DDE Tn6 FP inh: 16; SKN-1 inh: inactive; MT1-MMP act inh: inactive; Neddyl block: inactive; Tn6 DDE ctr: inactive; DDE Tn6 confirm: inactive

How did CCCCN(C(=O)c1ccc(Cl)c(S(=O)(=O)N2CCOCC2)c1)c1c(N)n(CCC)c(=O)[nH]c1=O do in these assays?
proKLK7 act: inactive; DDE Tn7 FP inh: inactive; DDE Tn6 FP inh: 17; SKN-1 inh: inactive; MT1-MMP act inh: inactive; Neddyl block: inactive; Tn6 DDE ctr: inactive; DDE Tn6 confirm: inactive

Results for CC(OC(=O)c1cccc([N+](=O)[O-])c1)C(=O)N1CCc2ccccc21 (stereo not drawn) ?
proKLK7 act: inactive; DDE Tn7 FP inh: inactive; DDE Tn6 FP inh: 16; SKN-1 inh: inactive; MT1-MMP act inh: inactive; Neddyl block: inactive; Tn6 DDE ctr: inactive; DDE Tn6 confirm: inactive

Results for COc1cc2c(cc1OC)CC(=O)N(C)CC2 ?
proKLK7 act: inactive; DDE Tn7 FP inh: inactive; DDE Tn6 FP inh: inactive; SKN-1 inh: inactive; MT1-MMP act inh: inactive; Neddyl block: inactive

How did O=C(Nc1ccccc1N1CCCC1)c1ccc(Cl)cc1Cl do in these assays?
proKLK7 act: inactive; DDE Tn7 FP inh: inactive; DDE Tn6 FP inh: 16; SKN-1 inh: inactive; MT1-MMP act inh: inactive; Neddyl block: inactive; Tn6 DDE ctr: inactive; DDE Tn6 confirm: inactive

Results for O=C1c2ccccc2NC(c2ccccc2Br)N1CCCN1CCOCC1 (stereo not drawn) ?
proKLK7 act: inactive; DDE Tn7 FP inh: inactive; DDE Tn6 FP inh: inactive; SKN-1 inh: inactive; MT1-MMP act inh: inactive

What do the screens show for `CCn1c(=O)c2ccccc2n2c(SCC(=O)N3CCCc4ccccc43)nnc12`?
proKLK7 act: inactive; DDE Tn7 FP inh: inactive; DDE Tn6 FP inh: 15.4; SKN-1 inh: inactive; MT1-MMP act inh: inactive; Neddyl block: inactive; Tn6 DDE ctr: inactive; DDE Tn6 confirm: inactive

What do the screens show for `Cc1ccc(NC(=O)C(C)Sc2nnc(C)n2C)cc1` (stereo not drawn)?
proKLK7 act: inactive; DDE Tn7 FP inh: inactive; DDE Tn6 FP inh: 15; SKN-1 inh: inactive; MT1-MMP act inh: inactive; Neddyl block: inactive; Tn6 DDE ctr: inactive; DDE Tn6 confirm: inactive

Results for Cc1ccccc1N(C(=O)c1snc(C(N)=O)c1N)C(C(=O)NCc1ccccc1)c1ccc(O)cc1 (stereo not drawn) ?
proKLK7 act: inactive; DDE Tn7 FP inh: inactive; DDE Tn6 FP inh: inactive; SKN-1 inh: inactive; MT1-MMP act inh: inactive; Neddyl block: inactive

What do the screens show for `COc1ccc2c(CC#N)c[nH]c2c1`?
proKLK7 act: inactive; DDE Tn7 FP inh: inactive; DDE Tn6 FP inh: 16; SKN-1 inh: inactive; MT1-MMP act inh: inactive; Neddyl block: inactive; Tn6 DDE ctr: inactive; DDE Tn6 confirm: inactive

Results for Nc1c(C(=O)c2ccccc2)oc2ccccc12 ?
proKLK7 act: inactive; DDE Tn7 FP inh: inactive; DDE Tn6 FP inh: inactive; SKN-1 inh: inactive; MT1-MMP act inh: inactive; Neddyl block: inactive

How did Cc1ccc(NC(=O)CS(=O)CC(=O)Nc2ccccc2-c2ccc(C)o2)cc1 (stereo not drawn) do in these assays?
proKLK7 act: inactive; DDE Tn7 FP inh: inactive; DDE Tn6 FP inh: 22; SKN-1 inh: inactive; MT1-MMP act inh: inactive; Neddyl block: inactive; Tn6 DDE ctr: inactive; DDE Tn6 confirm: inactive

What do the screens show for `Cc1ccc(N)c([N+](=O)[O-])c1`?
proKLK7 act: inactive; DDE Tn7 FP inh: inactive; DDE Tn6 FP inh: inactive; SKN-1 inh: inactive; MT1-MMP act inh: inactive; Neddyl block: inactive

How did CC(=O)Nc1ccc(NC(=O)c2c(-c3ccccc3Cl)noc2C)c(C)c1 do in these assays?
proKLK7 act: inactive; DDE Tn7 FP inh: inactive; DDE Tn6 FP inh: inactive; SKN-1 inh: inactive; MT1-MMP act inh: inactive; Neddyl block: inactive

How did O=C(NNC(=O)C1CC(=O)N(c2ccc3c(c2)OCCO3)C1)c1ccc(F)cc1 (stereo not drawn) do in these assays?
proKLK7 act: inactive; DDE Tn7 FP inh: inactive; DDE Tn6 FP inh: inactive; SKN-1 inh: inactive; MT1-MMP act inh: inactive; Neddyl block: inactive

How did Cc1cccc(NC(=O)c2cc3c(=O)n4ccccc4nc3s2)c1 do in these assays?
proKLK7 act: inactive; DDE Tn7 FP inh: inactive; DDE Tn6 FP inh: inactive; SKN-1 inh: inactive; MT1-MMP act inh: inactive

Results for CC1CC(C)CN(C(=O)CNC(=O)c2sc3ccccc3c2Cl)C1 (stereo not drawn) ?
proKLK7 act: inactive; DDE Tn7 FP inh: inactive; DDE Tn6 FP inh: inactive; SKN-1 inh: inactive; MT1-MMP act inh: inactive; Neddyl block: inactive

Results for C=CC(=O)Nc1cccc(Oc2ccnc(Nc3ccc(N4CCN(C)CC4)cc3)n2)c1 ?
proKLK7 act: inactive; DDE Tn7 FP inh: inactive; DDE Tn6 FP inh: inactive; SKN-1 inh: inactive; MT1-MMP act inh: inactive; Neddyl block: inactive

Bioassay records (PubChem)
